Data published in PubChem BioAssay AID1916 (Vanderbilt High Throughput Screening Facility, 2009).
Active and inactive are the calls of the source. The rule behind the calls is not given here.

Each compound was assayed against ATP-sensitive inward rectifier potassium channel 1 (Homo sapiens) (UniProt P48048) (assay: Kir1.1 thallium flux block, concentration series – Tet-inducible ROMK cells, FluoZin2, SAR follow-up (AID 1916)). Conditions: thallium flux FluoZin2 fluorescence.
Chain of ATP-sensitive inward rectifier potassium channel 1 (Homo sapiens) (P48048 whole entry, looked up): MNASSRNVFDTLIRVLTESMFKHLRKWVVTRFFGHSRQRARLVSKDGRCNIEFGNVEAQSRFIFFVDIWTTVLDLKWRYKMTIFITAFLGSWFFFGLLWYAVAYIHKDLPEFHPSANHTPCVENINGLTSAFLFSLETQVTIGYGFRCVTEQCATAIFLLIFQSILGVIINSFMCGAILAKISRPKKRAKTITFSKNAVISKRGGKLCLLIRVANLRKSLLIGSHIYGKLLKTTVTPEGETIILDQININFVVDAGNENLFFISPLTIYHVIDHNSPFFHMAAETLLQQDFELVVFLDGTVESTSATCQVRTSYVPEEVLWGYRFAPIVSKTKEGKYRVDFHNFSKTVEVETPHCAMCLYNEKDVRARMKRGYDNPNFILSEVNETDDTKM
Summary of the method: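 Test system: Tet-inducible ROMK-expressing cells, induced overnight in serum-free medium / Dosing: 11-point compound series in threefold dilution steps / Timing: 20 min room-temperature dye loading, 20 min compound preincubation / Technique: FluoZin2 thallium flux fluorescence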
With `COc1ccccc1CN1CCOCCOCCN(Cc2ccccc2OC)CCOCC1` the IC50 was “inactive”.
With `Oc1ccccc1CN1CCOCCOCCN(Cc2ccccc2O)CCOCC1` the IC50 was “inactive”.
`Cc1ccsc1CN1CCOCCOCCN(Cc2sccc2C)CCOCC1` showed an IC50 of 19.7 µM.
`FC(F)(F)c1cc(CN2CCOCCOCCN(Cc3cc(C(F)(F)F)cc(C(F)(F)F)c3)CCOCC2)cc(C(F)(F)F)c1` was tested, and the IC50 was 24.3 µM.
For `CN(C)c1ccc(CN2CCOCCOCCN(Cc3ccc(N(C)C)cc3)CCOCC2)cc1`, the IC50 was “inactive”.
With `COc1ccc(CN2CCOCCOCCN(Cc3ccc(OC)cc3)CCOCC2)cc1` the IC50 was “inactive”.
Work on `Cc1ccccc1CN1CCOCCOCCN(Cc2ccccc2C)CCOCC1` yielded an IC50 of 13.3 µM.
Work on `COc1cccc(CN2CCOCCOCCN(Cc3cccc(OC)c3)CCOCC2)c1` yielded an IC50 of 25.2 µM.
For `N#Cc1cccc(CN2CCOCCOCCN(Cc3cccc(C#N)c3)CCOCC2)c1`, the IC50 was 0.324 µM.
`COC(=O)c1ccc(CN2CCOCCOCCN(Cc3ccc(C(=O)OC)cc3)CCOCC2)cc1` was tested, and the IC50 was 32.6 µM.
`CC(C)c1ccc(CN2CCOCCOCCN(Cc3ccc(C(C)C)cc3)CCOCC2)cc1` was tested, and the IC50 was “inactive”.
Compound `N#Cc1ccccc1CN1CCOCCOCCN(Cc2ccccc2C#N)CCOCC1` has an IC50 of 8.53 µM.
`COc1cc(CN2CCOCCOCCN(Cc3cc(OC)cc(OC)c3)CCOCC2)cc(OC)c1` showed an IC50 of 37.6 µM.
Work on `FC(F)(F)c1cccc(CN2CCOCCOCCN(Cc3cccc(C(F)(F)F)c3)CCOCC2)c1` yielded an IC50 of 30.6 µM.
Compound `O=[N+]([O-])c1ccccc1CN1CCOCCOCCN(Cc2ccccc2[N+](=O)[O-])CCOCC1` has an IC50 of 6.62 µM.
With `Clc1ccc(CN2CCOCCOCCN(Cc3ccc(Cl)cc3)CCOCC2)cc1` the IC50 was “inactive”.
Compound `O=[N+]([O-])c1ccc(CN2CCOCCOCCN(Cc3ccc([N+](=O)[O-])cc3)CCOCC2)cc1` has an IC50 of 14.2 µM.

Same assay, conditions: thallium flux FluoZin2 fluorescence, at 1 mM (top of the series)
Work on `N#Cc1cc(CN2CCOCCOCCN(Cc3ccc(F)c(C#N)c3)CCOCC2)ccc1F` yielded a % TPNQ activity of 14.7%.
With `CSc1ccc(CN2CCOCCOCCN(Cc3ccc(SC)cc3)CCOCC2)cc1` the “% TPNQ activity” value was “inactive”.
For `COc1ccc(CN2CCOCCOCCN(Cc3ccc(OC)nc3)CCOCC2)cn1`, the % TPNQ activity was 43.4%.
